# According to the M2OR odorant receptor database:
# Assays:
# Conditions in all cases: stereoisomer not certain
# UniProt Q8VGX3 = target: T1, UniProt Q8VGX3
# T1 sequence (whole entry): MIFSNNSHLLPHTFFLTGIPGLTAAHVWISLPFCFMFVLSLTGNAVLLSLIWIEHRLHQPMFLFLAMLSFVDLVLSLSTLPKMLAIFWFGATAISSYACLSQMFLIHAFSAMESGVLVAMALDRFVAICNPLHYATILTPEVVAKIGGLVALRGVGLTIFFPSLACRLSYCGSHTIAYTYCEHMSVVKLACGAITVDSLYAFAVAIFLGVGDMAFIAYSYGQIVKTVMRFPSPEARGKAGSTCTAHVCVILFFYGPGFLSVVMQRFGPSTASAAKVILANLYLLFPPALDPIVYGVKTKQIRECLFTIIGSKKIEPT
# Method in brief: (§1)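 Each entry records the cell line, G-protein, co-transfected protein and tags used. Methods varied with the source, often transient luciferase assays in mammalian cell lines. A receptor–molecule pair is called responsive (active) if the original authors judged its signal statistically different from baseline and non-responsive (inactive) otherwise.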
# UniProt Q8VGX5 = target: T2, UniProt Q8VGX5
# T2 sequence (whole entry): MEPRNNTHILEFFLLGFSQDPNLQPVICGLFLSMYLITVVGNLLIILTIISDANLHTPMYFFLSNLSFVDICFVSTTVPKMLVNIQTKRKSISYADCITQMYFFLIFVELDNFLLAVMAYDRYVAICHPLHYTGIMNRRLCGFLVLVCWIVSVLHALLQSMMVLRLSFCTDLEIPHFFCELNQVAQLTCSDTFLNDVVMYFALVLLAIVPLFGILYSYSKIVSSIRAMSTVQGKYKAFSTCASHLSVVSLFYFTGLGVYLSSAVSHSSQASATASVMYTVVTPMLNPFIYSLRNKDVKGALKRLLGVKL
# Method in brief: as §1
# UniProt Q8VGX8 = target: T3, UniProt Q8VGX8
# T3 sequence (whole entry): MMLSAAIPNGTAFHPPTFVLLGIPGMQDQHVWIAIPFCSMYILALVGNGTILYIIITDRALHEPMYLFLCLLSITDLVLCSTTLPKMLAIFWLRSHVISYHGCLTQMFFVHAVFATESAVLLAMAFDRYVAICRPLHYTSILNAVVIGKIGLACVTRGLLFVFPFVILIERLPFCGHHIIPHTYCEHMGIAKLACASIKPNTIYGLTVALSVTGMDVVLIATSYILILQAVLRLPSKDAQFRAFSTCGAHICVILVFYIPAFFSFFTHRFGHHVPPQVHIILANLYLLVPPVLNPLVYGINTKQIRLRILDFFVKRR
# Method in brief: as §1
# UniProt Q8VGY6 = target: T4, UniProt Q8VGY6
# T4 sequence (whole entry): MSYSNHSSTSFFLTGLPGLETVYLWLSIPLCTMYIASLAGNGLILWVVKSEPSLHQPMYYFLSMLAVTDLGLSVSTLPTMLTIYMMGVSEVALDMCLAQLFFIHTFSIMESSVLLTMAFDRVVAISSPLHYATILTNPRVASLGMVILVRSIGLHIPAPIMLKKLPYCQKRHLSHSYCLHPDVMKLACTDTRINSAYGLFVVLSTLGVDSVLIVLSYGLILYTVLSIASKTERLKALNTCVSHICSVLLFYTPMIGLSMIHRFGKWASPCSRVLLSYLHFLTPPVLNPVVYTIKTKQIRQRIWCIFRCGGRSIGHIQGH
# Method in brief: as §1
# UniProt Q8VGZ2 = target: T5, UniProt Q8VGZ2
# T5 sequence (whole entry): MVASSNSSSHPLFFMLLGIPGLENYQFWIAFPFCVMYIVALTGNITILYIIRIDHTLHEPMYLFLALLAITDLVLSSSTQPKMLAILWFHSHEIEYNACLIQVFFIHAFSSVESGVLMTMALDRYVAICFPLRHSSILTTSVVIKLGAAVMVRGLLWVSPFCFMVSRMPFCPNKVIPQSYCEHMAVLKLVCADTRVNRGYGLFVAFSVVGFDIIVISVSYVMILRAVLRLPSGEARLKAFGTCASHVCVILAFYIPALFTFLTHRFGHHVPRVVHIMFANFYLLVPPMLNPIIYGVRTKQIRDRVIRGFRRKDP
# Method in brief: as §1
# UniProt Q8VGZ7 = target: T6, UniProt Q8VGZ7
# T6 sequence (whole entry): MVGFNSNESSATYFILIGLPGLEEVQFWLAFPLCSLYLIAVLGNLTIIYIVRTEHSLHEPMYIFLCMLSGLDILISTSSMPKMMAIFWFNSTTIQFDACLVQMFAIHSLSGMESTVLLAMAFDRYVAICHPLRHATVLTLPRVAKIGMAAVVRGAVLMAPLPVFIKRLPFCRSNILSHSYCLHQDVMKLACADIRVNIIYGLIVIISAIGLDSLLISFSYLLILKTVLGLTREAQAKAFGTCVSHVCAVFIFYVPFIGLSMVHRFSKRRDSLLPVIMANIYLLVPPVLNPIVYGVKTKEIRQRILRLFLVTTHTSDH
# Method in brief: as §1
# UniProt Q8VH10 = target: T7, UniProt Q8VH10
# T7 sequence (whole entry): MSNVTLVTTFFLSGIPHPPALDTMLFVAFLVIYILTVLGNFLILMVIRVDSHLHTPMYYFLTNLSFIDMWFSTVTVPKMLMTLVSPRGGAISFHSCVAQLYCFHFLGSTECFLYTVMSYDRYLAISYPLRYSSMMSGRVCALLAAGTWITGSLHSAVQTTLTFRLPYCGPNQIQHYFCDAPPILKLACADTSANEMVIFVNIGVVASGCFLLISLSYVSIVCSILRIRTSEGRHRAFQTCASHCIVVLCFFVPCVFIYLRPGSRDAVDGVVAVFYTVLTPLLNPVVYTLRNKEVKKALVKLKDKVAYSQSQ
# Method in brief: as §1
# UniProt Q8VH16 = target: T8, UniProt Q8VH16
# T8 sequence (whole entry): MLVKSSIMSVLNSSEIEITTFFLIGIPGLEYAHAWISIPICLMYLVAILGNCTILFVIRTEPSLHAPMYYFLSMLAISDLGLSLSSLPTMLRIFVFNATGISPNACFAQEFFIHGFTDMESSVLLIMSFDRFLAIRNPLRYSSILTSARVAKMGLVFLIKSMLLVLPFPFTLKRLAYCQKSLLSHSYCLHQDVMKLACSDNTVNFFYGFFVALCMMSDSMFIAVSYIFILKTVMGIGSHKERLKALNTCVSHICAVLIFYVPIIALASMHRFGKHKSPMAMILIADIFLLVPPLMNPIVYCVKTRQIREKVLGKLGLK
# Method in brief: as §1
# UniProt Q8VH20 = target: T9, UniProt Q8VH20
# T9 sequence (whole entry): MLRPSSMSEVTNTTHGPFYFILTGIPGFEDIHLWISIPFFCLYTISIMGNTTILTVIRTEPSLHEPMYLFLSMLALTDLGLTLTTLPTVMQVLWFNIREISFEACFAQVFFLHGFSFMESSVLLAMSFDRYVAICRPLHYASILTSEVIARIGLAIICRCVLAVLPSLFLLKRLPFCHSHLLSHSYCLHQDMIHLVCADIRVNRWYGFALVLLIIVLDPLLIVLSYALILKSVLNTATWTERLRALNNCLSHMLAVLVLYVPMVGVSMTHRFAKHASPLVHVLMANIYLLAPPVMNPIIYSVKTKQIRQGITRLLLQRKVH
# Method in brief: as §1
# UniProt Q8VH21 = target: T10, UniProt Q8VH21
# T10 sequence (whole entry): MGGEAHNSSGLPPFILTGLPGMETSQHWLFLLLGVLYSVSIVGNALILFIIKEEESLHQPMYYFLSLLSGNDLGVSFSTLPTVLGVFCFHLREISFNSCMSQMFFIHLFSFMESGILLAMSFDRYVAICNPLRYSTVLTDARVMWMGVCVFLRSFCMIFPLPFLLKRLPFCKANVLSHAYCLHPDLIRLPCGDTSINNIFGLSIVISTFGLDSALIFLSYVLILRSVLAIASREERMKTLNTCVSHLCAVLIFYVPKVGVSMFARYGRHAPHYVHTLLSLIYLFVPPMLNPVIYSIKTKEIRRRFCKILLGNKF
# Method in brief: as §1
# UniProt Q924H8 = target: T11, UniProt Q924H8
# T11 sequence (whole entry): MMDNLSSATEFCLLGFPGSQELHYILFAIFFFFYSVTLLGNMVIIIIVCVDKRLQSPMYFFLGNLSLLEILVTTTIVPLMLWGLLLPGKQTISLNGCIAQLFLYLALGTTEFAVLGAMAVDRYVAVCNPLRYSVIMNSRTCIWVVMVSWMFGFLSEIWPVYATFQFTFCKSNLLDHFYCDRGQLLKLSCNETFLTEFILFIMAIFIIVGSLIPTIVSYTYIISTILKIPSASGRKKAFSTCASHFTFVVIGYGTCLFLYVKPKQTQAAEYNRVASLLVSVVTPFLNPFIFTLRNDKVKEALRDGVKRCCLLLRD
# Method in brief: as §1
# UniProt Q9EPN9 = target: T12, UniProt Q9EPN9
# T12 sequence (whole entry): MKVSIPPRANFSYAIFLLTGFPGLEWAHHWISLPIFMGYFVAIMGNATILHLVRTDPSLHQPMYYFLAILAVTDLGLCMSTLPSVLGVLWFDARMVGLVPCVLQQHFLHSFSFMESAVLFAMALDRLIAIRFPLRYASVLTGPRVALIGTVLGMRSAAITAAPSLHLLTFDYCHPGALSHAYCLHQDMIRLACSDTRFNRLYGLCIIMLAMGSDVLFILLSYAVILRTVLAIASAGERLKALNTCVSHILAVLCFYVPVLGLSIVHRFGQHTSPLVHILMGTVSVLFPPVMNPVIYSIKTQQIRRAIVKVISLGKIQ
# Method in brief: as §1
# UniProt Q9R0K2 = target: UniProt Q9R0K2
# Method in brief: as §1
# UniProt Q9WU86 = target: T13, UniProt Q9WU86
# T13 sequence (whole entry): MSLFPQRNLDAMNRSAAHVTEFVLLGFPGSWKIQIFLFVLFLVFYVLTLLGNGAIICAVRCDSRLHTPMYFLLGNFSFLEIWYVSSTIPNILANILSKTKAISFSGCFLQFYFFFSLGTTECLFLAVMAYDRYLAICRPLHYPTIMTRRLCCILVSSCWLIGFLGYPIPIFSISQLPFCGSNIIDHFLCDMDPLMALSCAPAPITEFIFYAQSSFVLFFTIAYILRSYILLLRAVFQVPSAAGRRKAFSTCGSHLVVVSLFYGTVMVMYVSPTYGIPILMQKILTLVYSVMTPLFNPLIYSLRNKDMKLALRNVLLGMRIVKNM
# Method in brief: as §1
# UniProt Q9R0K2, sequence (Q9R0K2 as listed by the source): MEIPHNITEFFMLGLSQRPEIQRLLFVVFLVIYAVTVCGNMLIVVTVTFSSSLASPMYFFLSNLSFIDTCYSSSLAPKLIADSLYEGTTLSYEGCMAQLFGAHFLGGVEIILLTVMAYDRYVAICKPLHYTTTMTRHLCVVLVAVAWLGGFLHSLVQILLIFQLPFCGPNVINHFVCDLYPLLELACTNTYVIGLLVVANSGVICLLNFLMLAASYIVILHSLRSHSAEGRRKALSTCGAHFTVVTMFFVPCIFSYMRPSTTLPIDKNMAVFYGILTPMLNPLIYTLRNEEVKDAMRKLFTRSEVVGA
compound,measurement,setting,value
C=CCOC(=O)Cc1ccccc1,odorant receptor agonist call,UniProt Q8VGX3,inactive
same,odorant receptor agonist call,UniProt Q8VGX5,active
same,odorant receptor agonist call,UniProt Q8VGX8,inactive
same,odorant receptor agonist call,UniProt Q8VGY6,inactive
same,odorant receptor agonist call,UniProt Q8VGZ2,inactive
same,odorant receptor agonist call,UniProt Q8VGZ7,inactive
same,odorant receptor agonist call,UniProt Q8VH10,active
same,odorant receptor agonist call,UniProt Q8VH16,inactive
same,odorant receptor agonist call,UniProt Q8VH20,inactive
same,odorant receptor agonist call,UniProt Q8VH21,inactive
same,odorant receptor agonist call,UniProt Q924H8,inactive
same,odorant receptor agonist call,UniProt Q9EPN9,active
same,odorant receptor agonist call,UniProt Q9R0K2,active
same,odorant receptor agonist call,UniProt Q9WU86,inactive
